Measured values published in PMC7983942 (Clinical Pharmacology and Therapeutics, 2020).
Substitutions are numbered along the chain they refer to.

What was measured:
Type in all cases: in vitro ADME
OATP1B1*14 = molecular target: T1, OATP1B1*14 (Homo sapiens, UniProt Q9Y6L6, N130D/P155T); experiment: Uptake into OATP1B1 variant-transfected vs wild-type HEK293 cells; conditions: for Uptake ratio as percentage of OATP1B1*14 in the same experiment: OATP1B1*14 (reference); for Uptake ratio (vs. wild‐type HEK293 cells): OATP1B1*14, 2 minutes
T1 sequence (Q9Y6L6 1-691 N130D/P155T): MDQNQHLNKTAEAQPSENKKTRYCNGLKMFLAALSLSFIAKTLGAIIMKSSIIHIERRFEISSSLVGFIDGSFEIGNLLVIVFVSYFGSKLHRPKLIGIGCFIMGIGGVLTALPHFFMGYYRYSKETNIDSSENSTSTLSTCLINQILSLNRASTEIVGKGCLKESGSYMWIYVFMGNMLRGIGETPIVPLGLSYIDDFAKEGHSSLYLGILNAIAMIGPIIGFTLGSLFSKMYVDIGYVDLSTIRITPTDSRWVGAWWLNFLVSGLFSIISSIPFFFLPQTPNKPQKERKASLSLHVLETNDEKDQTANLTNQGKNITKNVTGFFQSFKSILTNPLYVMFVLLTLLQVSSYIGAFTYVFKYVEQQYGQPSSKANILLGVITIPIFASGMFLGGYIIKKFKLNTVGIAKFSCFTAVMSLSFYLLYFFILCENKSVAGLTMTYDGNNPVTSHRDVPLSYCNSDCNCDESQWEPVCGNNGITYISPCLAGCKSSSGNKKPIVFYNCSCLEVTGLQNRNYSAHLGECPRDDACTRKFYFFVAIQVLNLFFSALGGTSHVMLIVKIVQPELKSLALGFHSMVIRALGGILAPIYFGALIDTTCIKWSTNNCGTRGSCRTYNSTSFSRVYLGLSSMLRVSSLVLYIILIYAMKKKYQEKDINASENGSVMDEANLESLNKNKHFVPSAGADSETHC

OATP1B1*5 = molecular target: T2, OATP1B1*5 (Homo sapiens, UniProt Q9Y6L6, V174A); experiment: Uptake into OATP1B1 variant-transfected vs wild-type HEK293 cells; conditions: for Uptake ratio (vs. wild‐type HEK293 cells): 2 minutes
T2 sequence (Q9Y6L6 1-691 V174A): T1 sequence (Q9Y6L6 1-691 N130D/P155T) with D130N, T155P, V174A
Procedure, shortened: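 HEK293 cells stably expressing an OATP1B1 variant, alongside wild-type HEK293, were seeded at 0.5–1.2 × 10⁵ cells/well on poly-D-lysine plates. They grew 48 h at 37°C and 5% CO₂ in DMEM with 10% FBS, 1% pyruvate, nonessential amino acids and GlutaMAX. Substrate was 1 µM (0.5 µM where footnoted) for 2 min, then four ice-cold buffer washes and methanol lysis with internal standard. Uptake ratio (transfected/wild-type) is expressed as % of OATP1B1*14 in the same experiment; n=3 determinations.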

OATP2B1 = molecular target: T3, OATP2B1 (Homo sapiens, UniProt O94956); experiment: Uptake into transporter-transfected vs wild-type HEK293 cells; conditions: rosuvastatin 1 µM, two to four minutes
T3 sequence (O94956 1-709): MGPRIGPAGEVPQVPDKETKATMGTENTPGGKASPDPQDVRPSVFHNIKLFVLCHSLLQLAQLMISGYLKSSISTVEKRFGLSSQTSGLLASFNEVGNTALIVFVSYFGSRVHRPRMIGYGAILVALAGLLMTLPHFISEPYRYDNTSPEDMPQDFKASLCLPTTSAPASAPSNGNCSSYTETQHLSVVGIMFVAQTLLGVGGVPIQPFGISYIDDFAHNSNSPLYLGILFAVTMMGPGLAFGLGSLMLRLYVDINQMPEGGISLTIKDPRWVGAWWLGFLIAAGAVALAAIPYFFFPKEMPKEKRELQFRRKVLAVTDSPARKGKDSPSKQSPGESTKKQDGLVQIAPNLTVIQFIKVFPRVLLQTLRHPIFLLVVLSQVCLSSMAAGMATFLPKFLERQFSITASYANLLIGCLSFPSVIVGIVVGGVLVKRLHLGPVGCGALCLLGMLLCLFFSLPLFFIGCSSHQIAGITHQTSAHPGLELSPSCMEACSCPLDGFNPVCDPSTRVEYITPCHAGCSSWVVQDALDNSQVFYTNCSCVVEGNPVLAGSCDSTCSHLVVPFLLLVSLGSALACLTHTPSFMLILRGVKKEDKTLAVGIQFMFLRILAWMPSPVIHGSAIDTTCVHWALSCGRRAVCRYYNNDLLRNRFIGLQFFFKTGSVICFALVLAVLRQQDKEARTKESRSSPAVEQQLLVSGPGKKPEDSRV
Procedure, shortened: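 HEK293 cells stably transfected with OATP1B1*1A, OATP1B3 or OATP2B1, plus wild-type cells, were seeded on poly-D-lysine plates. Culture was 48 h at 37°C in DMEM with 10% FBS, pyruvate, nonessential amino acids and GlutaMAX. Test compound was 1 µM for 2 min; rosuvastatin probe was 1 µM over 2–4 min. Cells were washed four times in ice-cold buffer and lysed in methanol with internal standard. Readouts were uptake ratio versus wild-type and glucuronide/probe ratio of ratios; mean ± SD, n=3 in one experiment.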

[1] = experiment 1, substrate concentration 0.5 µM

Uptake ratio as percentage of OATP1B1*14 in the same experiment (OATP1B1*14; [1]): 100%
Uptake ratio as percentage of OATP1B1*14 in the same experiment (OATP1B1*14; experiment 2, substrate 1 µM): 100%
Uptake ratio (vs. wild‐type HEK293 cells) (OATP1B1*14; [1]): 15 ± 0.2
Uptake ratio (vs. wild‐type HEK293 cells) (OATP1B1*14; experiment 2, substrate 1 µM): 40 ± 3.3
Uptake ratio (vs. wild‐type HEK293 cells) (OATP1B1*14; experiment 3, substrate 1 µM): 85 ± 5.3
Uptake ratio as percentage of OATP1B1*14 in the same experiment (OATP1B1*5; [1]): 16%
Uptake ratio (vs. wild‐type HEK293 cells) (OATP1B1*5; [1]): 2.4 ± 0.4
Uptake ratio as percentage of OATP1B1*14 in the same experiment (OATP1B1*5; experiment 2, substrate 1 µM): 15%
Uptake ratio (vs. wild‐type HEK293 cells) (OATP1B1*5; experiment 2, substrate 1 µM): 5.9 ± 0.5
Uptake ratio (vs. wild‐type HEK293 cells), probe (OATP2B1): 71.1 ± 9.6
SMILES: CC(C)c1nc(N(C)S(C)(=O)=O)nc(-c2ccc(F)cc2)c1/C=C/[C@@H](O)C[C@@H](O)CC(=O)O [Rosuvastatin]
